CHRM5 antagonist = antagonists of human muscarinic M5 receptor (CHRM5); inhibition, % at 3 µM; P08912; AID 624040; actives 0.59% (n = 360,000); CHO-hM5 cells, Fluo-8 calcium fluorescence, ACh EC80;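 active = inhibition above a per-plate cutoff, the mean of that plate's test compounds plus 3 SD, cut at about 27% in these data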;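 also: 0% = acetylcholine EC80 with DMSO and 100% = DMSO without agonist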
CHRM1 antagonist = blocks human M1 muscarinic receptor; CHO-K1 hM1, Fluo-8 calcium fluorescence, ACh EC80 antagonist; AID 588852; inhibition, % at 3 µM; actives 1.3% (n = 360,000); P11229;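 active = percent inhibition above its own plate's cutoff, namely the mean of that plate's compound wells plus 3 SD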;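 also: peak over basal fluorescence ratio during 140 s after agonist addition; 0% = ACh EC80 plus DMSO and 100% = DMSO alone without agonist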
Target sequence (P11229 whole entry, looked up): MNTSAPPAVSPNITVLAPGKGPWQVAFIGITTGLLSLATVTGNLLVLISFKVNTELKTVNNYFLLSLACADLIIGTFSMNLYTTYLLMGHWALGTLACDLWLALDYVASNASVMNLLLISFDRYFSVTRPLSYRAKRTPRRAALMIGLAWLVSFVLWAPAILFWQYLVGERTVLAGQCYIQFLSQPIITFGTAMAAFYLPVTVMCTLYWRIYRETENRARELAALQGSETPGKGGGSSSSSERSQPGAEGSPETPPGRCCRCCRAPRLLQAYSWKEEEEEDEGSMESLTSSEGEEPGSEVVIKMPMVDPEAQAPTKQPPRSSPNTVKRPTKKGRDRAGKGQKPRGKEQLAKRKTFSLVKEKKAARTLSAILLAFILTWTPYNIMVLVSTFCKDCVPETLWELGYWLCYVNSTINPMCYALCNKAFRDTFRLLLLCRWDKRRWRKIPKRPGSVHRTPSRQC
M1 PAM = human CHRM1 positive allosteric modulation. P11229. CHO-K1 hM1, Fluo-8 calcium fluorescence, ACh EC20; 0% = ACh EC20, 100% = maximal ACh. activation, % at 3 µM. actives 0.088% (n = 360,000); in the data active = activation above about 19%, passing the limit was not always enough
CHRM5 agonist = CHRM5 agonism in calcium assay | actives 0.19% (n = 360,000) | activation, % at 3 µM | CHO-K1 hM5 cells, Fluo-8 calcium fluorescence; 0% DMSO wells, 100% maximal acetylcholine response | AID 624037;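 active = activation above the run's mean over test compounds plus 3 SD, cut at about 23% in these data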;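 also: signal is peak over basal fluorescence ratio across the kinetic read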
M1 ag = activates human CHRM1 receptor. P11229. CHO-K1 hM1, Fluo-8 calcium fluorescence, agonist mode; 0% DMSO, 100% acetylcholine EC100. activation, % at 3 µM. actives 0.33% (n = 360,000). AID 588814;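 active = activation above the run's mean compound activation plus 3 SD, cut at about 16% in these data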;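 also: peak over basal fluorescence ratio within a 140 s kinetic read after compound addition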
M5 PAM = potentiates acetylcholine response at human M5 receptor; P08912; CHO-K1 hM5, Fluo-8 calcium, ACh EC20 PAM; 0% = ACh EC20, 100% = ACh EC100; activation, % at 3 µM; actives 0.3% (n = 360,000);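 active = activation above the run cutoff, the mean activation of all test compounds plus 3 SD, cut at about 18% in these data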
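System: CHO-K1 cell line with stable human muscarinic M5 receptor expression | Also added: EC20 acetylcholine as agonist stimulus | Compound: One concentration, 3 µM final (nominal) | Timing: Fluo-8 loading 80 min at 37 °C plus 30 min room temperature | Measured by: Fluo-8 calcium dye fluorescence, kinetic read | Read-out basis: % activation, ACh-normalized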
Starred values were filed as active, the others as inactive; . = not tested or not shown. In the library only some 2.1% were active in any assay of this set; here they are far more common.

SMILES	CHRM5 antagonist	CHRM1 antagonist	M1 PAM	CHRM5 agonist	M1 ag	M5 PAM
O=C(CCC(=O)N1CCOc2ccc(Cl)cc21)N1CCN(c2ccccn2)CC1	2	-4	9	1	-7	-6
CCCCn1c(SCC(=O)OCC)nc2c1c(=O)[nH]c(=O)n2C	-1	-11	4	0	-5	2
C=CCNC(=S)NCC1COc2ccccc2O1 (configuration not stated)	16	8	-9	2	-4	-17
Cc1nnc(NC(=O)CC(C)c2ccccc2)s1 (configuration not stated)	-8	-19	14	1	-4	9
O=C(NC1CCN(Cc2ccccc2)CC1)c1ccc(Cn2c(=S)[nH]c3ccc(N4CCOCC4)cc3c2=O)cc1	2	4	-3	-17	-9	-3
COc1cc(C(=O)NCC(c2ccco2)N2CCCC2)ccc1OCc1ccc(Cl)cc1Cl (configuration not stated)	-11	49*	-24	-11	-6	-43
O=C(Nc1ccccc1)N1CCc2c([nH]c3ccccc23)C1C(F)(F)F (configuration not stated)	-3	-13	4	0	-6	5
c1ccc(Oc2cc(-c3ccccc3)nc(-c3ccccc3)n2)cc1	3	9	26*	-1	-2	-2
CC1(OC(=O)C2CCCC2)C(=O)C=C2C=C(c3ccsc3)N(CC3CC3)C=C2C1=O (configuration not stated)	8	67*	-39	1	-13	-14
O=S1(=O)Nc2c(ccc3cccnc23)-c2ccccc21	31*	5	2	0	-4	-4
Cc1c(NC(=O)Nc2ccccc2)c(=O)n(-c2ccccc2)n1C	8	15	-6	0	-4	-5
CC(=O)c1ccccc1OCCOc1ccccc1C(C)=O	-3	39*	-27	-23	-7	-17
CN1CCN(c2ccc(Cl)cc2NS(=O)(=O)c2ccccc2Cl)CC1	4	36*	-19	-10	-3	-43
CC(C)(C)c1cc(C2=CSC3=NCCN23)cc(C(C)(C)C)c1O	11	36*	-26	-7	-10	-2
N#CC1=C(N2CCCCC2)c2cc3c(n2C1=O)CCCC3	13	35*	-20	-5	-4	-3
Nc1c(C(=O)c2ccccc2)sc2nsc(SCCN3CCCC3)c12	24	55*	-26	32*	11	-11
CC(CC(=O)Nc1nnc(CC(C)(C)C)s1)c1ccccc1 (configuration not stated)	-8	-14	20	4	0	22*
Cc1ccc(OCC(O)CNCc2ccc(F)cc2)cc1 (configuration not stated)	13	-1	4	-4	-2	-5
CC1=CC(C)(C)NC(=S)N1c1cccc2cc(S(=O)(=O)O)ccc12	27*	14	3	0	0	-14
c1cc(-c2sc(-c3ccncc3)c(-c3ccncc3)c2-c2ccncc2)ccn1	6	-14	3	-1	7	-5
O=C(CCl)N1N=C(c2ccco2)CC1c1ccco1 (configuration not stated)	11	-9	10	3	2	28*
CCN1C(=O)[C@@H]2[C@H](C1=O)[C@@H]1C(=O)Nc3ccccc3C(=O)N1[C@@H]2c1ccccc1	9	-10	2	1	-5	8
Cc1cc2nc(-c3ccc(SCC(=O)N4CCc5ccccc54)nc3)[nH]c2cc1C	6	-2	0	-1	-5	-6
COc1ccc(Cn2nnc(C(=O)Nc3ccc(F)cc3)c2N)cc1	11	-23	-2	4	3	1
O=C(NC1CC1)c1cccc2c1C(=O)c1ccc(N3CCC(Cc4ccccc4)CC3)cc1S2(=O)=O	24	26	-11	15	21*	-16
SMILES	CHRM5 antagonist	CHRM1 antagonist	M1 PAM	CHRM5 agonist	M1 ag	M5 PAM
O=C1c2cccc3cccc(c23)C(=O)N1CCCc1n[nH]c(=S)n1-c1ccccc1	4	31*	-8	0	0	5
CCCc1nc(Cl)c(C#N)c2c1CCCC2	-8	-12	-1	-5	22*	6
COc1ccccc1C(=O)Nc1ccc2c(c1)nc1n2CCN(C2CCCCC2)C1	11	8	-4	-2	-4	-1
CCCCNC(=O)c1nc(C2CCN(S(=O)(=O)c3ccc(S(C)(=O)=O)cc3)CC2)oc1-c1ccccc1	30*	.	.	-4	.	-19
Fc1ccc2c(c1)Sc1ccc(Cl)cc1CC2N1CCN(CCC2OCCO2)CC1 (configuration not stated)	13	75*	-26	-21	-7	-32
Cc1occc1C(=O)N1CCCC(CCC(=O)NCc2ccc(F)c(F)c2)C1 (configuration not stated)	2	-6	11	-2	-6	3
COc1ccccc1CN1CCNC(=O)C1CC(=O)N(C)Cc1cnccn1 (configuration not stated)	-2	-10	8	6	-3	10
COc1ccccc1N1CCN(C2=Nc3cccc4cccc2c34)CC1	5	89*	-36	-5	-15	-1
Cc1nnc(N(C)C(=O)c2cnccn2)s1	-10	-7	9	4	-3	14
Nc1[nH]n2c(=O)cc(-c3ccccc3)nc2c1N=Nc1ccc(S(N)(=O)=O)cc1	13	0	12	10	-3	19*
Cc1cc(S(=O)(=O)NC2CCN(Cc3ccccc3)CC2)c(C)cc1Cl	13	52*	-24	-11	-4	-12
CC(C)(C)n1nnnc1C(c1ccccc1)N1CCN(C/C=C/c2ccccc2)CC1 (configuration not stated)	68*	63*	-24	-7	-4	-22
Cc1ccc(-n2nnnc2CNC(=O)c2ccc3c(c2)OCO3)cc1C	12	63*	-24	-10	-7	-9
O=C(NCc1cccnc1)c1cccc2c1C(=O)N(Cc1cccnc1)C2	-4	-8	7	-6	-2	19*
NS(=O)(=O)c1ccc(NS(=O)(=O)c2ccc(NC(=O)C3CC3)cc2)cc1	-8	-8	12	5	0	4
O=C(/C=C/c1ccco1)N(Cc1cccc(Cl)c1)C1CCS(=O)(=O)C1 (configuration not stated)	27*	4	0	-5	-3	-20

Screening results deposited in PubChem BioAssay by The Scripps Research Institute Molecular Screening Center.
